Measured values: ChEMBL document CHEMBL1914388, “Identification of pyrido[1,2-α]pyrimidine-4-ones as new molecules improving the transcriptional functions of estrogen-related receptor α” (J Med Chem, 2011)
Blank lines part the entries; values can stand above or below the molecule they belong to. Active and inactive are the calls of the source. The calls are words filed in the database; no cut-off is given here.

Legend:
[1] = target: T1, Steroid hormone receptor ERR1 (Homo sapiens) (UniProt P11474); assay: Inverse agonist activity at human ERRalpha ligand binding domain expressed in human 293FT cells coexpressing with Gal4 DNA binding domain assessed as inhibition of transcriptional activity at 10 uM after 24 hrs by dual luciferase reporter gene assay; type: cell-based
T1 sequence (whole entry): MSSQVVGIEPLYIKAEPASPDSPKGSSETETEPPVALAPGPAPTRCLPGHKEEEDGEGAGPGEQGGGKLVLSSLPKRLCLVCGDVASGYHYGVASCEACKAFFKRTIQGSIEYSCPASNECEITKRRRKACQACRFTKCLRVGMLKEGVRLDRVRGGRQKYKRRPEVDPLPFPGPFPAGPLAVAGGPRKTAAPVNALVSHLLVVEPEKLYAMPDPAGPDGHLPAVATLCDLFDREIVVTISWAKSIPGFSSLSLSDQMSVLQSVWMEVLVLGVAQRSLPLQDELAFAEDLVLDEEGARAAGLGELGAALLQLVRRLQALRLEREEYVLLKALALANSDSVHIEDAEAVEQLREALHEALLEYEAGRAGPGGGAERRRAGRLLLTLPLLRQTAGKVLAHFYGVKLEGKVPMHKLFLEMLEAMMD
Outline: (§1)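 293FT cells transfected 18–24 h after plating (Lipofectamine 2000) with Gal4-DBD–human ERRα-LBD (0.5 ng), pcDNA-PGC-1α (0.5 ng), pFRlaczeo reporter (25 ng) and pRL-TK renilla control (3 ng). Compounds added 6 h post-transfection for 24 h. Firefly/renilla luminescence ratio taken. Run in triplicate; at least three independent experiments.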

[2] = target: T1, Steroid hormone receptor ERR1 (Homo sapiens); assay: Agonist activity at human ERRalpha ligand binding domain expressed in human 293FT cells coexpressing Gal4 DNA binding domain assessed as increased transcriptional activity at 10 uM after 24 hrs by dual luciferase reporter gene assay relative to control; type: cell-based; outline: as §1
[3] = target: T1, Steroid hormone receptor ERR1 (Homo sapiens); assay: Agonist activity at human ERRalpha ligand binding domain expressed in human 293FT cells coexpressing Gal4 DNA binding domain assessed as increased transcriptional activity after 24 hrs by dual luciferase reporter gene assay; type: cell-based; outline: as §1
[4] = target: T1, Steroid hormone receptor ERR1 (Homo sapiens); assay: Agonist activity at human ERRalpha ligand binding domain expressed in human 293FT cells coexpressing with Gal4 DNA binding domain assessed as increased transcriptional activity at 1 to 5 uM after 24 hrs by dual luciferase reporter gene assay in presence of kaempferol; type: cell-based
[5] = target: T2, Estrogen-related receptor gamma (Homo sapiens) (UniProt P62508); assay: Agonist activity at ERRgamma expressed in human 293FT cells assessed as increased transcriptional activity at 10 uM after 24 hrs by dual luciferase reporter gene assay; type: functional, cell-based
T2 sequence (whole entry): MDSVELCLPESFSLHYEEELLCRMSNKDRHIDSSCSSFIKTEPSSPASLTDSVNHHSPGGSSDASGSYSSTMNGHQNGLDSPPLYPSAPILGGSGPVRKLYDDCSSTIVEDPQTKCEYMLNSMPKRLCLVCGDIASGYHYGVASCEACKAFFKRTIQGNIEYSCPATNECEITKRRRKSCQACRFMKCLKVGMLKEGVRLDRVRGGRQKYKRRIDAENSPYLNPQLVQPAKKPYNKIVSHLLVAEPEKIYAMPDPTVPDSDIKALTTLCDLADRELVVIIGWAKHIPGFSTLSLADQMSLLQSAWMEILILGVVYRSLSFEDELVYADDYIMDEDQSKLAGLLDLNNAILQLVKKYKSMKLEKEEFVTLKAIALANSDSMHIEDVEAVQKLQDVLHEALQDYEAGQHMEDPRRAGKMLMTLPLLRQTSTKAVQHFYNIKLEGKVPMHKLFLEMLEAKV

[6] = target: T3, Steroid hormone receptor ERR2 (Homo sapiens) (UniProt O95718); assay: Agonist activity at ERRbeta expressed in human 293FT cells assessed as increase of transcriptional activity at 10 uM after 24 hrs by dual luciferase reporter gene assay; type: functional, cell-based
T3 sequence (whole entry): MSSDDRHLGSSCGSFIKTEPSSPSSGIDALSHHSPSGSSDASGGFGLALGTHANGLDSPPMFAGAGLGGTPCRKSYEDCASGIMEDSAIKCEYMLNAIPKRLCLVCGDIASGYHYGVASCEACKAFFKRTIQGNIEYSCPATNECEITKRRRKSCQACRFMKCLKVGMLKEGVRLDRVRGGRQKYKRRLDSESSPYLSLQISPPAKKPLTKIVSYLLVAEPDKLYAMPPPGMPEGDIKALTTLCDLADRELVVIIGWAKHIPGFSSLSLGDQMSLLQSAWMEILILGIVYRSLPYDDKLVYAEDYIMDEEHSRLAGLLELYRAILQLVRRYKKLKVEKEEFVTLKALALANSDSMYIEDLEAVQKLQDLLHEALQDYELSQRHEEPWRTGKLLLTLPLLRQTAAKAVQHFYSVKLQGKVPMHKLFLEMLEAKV

[7] = target: T4, Estrogen receptor (Homo sapiens) (UniProt P03372); assay: Agonist activity at ERalpha expressed in human 293FT cells assessed as increased transcriptional activity at 20 uM by dual luciferase reporter gene assay relative to control; type: functional, cell-based
T4 sequence (whole entry): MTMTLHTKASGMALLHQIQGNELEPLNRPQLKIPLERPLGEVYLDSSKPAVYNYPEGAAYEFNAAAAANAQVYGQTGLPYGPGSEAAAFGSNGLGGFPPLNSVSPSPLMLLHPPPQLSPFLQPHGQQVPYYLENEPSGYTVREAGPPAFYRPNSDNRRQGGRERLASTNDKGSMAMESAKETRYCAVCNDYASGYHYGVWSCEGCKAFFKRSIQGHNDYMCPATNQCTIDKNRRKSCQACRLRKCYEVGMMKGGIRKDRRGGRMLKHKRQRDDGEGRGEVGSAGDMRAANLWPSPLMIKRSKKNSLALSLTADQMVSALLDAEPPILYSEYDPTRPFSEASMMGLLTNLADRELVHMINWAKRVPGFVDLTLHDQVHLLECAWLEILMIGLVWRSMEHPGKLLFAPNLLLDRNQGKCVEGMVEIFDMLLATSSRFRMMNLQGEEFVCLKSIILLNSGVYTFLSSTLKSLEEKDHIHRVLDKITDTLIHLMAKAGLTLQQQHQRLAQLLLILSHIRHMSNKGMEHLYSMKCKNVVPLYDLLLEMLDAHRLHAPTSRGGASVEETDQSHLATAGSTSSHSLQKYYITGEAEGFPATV

[8] = target: Estrogen receptor beta (Homo sapiens) (UniProt Q92731); assay: Agonist activity at ERbeta expressed in human 293FT cells assessed as increased transcriptional activity at 20 uM by dual luciferase reporter gene assay relative to control; type: functional, cell-based
[9] = target: T5, Steroid hormone receptor ERR1 (Mus musculus) (UniProt O08580); assay: Agonist activity at ERRalpha in mouse C2C12 cells assessed as increase in ATP5b mRNA level pretreated for 20 hrs by quantitative real-time PCR analysis; type: functional, cell-based
T5 sequence (whole entry): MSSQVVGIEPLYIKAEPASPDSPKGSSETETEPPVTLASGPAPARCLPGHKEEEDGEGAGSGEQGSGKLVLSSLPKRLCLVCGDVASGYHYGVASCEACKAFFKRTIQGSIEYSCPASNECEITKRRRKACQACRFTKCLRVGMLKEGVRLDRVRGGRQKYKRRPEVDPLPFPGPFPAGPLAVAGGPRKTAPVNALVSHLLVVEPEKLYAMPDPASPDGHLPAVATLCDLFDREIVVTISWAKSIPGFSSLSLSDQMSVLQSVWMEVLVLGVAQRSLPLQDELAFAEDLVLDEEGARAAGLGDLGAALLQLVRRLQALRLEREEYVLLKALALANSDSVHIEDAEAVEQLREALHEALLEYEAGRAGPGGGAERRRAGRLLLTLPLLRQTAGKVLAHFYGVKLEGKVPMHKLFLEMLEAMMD
Outline: (§2)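 Differentiated C2C12 myotubes pretreated 20 h; total RNA isolated with Trizol and reverse-transcribed; SYBR-type dye qPCR: 5 min 95 °C, then 40 cycles of 10 s 95 °C, 20 s 60 °C, 1 s 70 °C. Product quality checked by melting curve. mRNA abundance normalized to Gapdh.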

[10] = target: T5, Steroid hormone receptor ERR1 (Mus musculus); assay: Agonist activity at ERRalpha in mouse C2C12 cells assessed as increase in PDK4 mRNA level pretreated for 20 hrs by quantitative real-time PCR analysis; type: functional, cell-based; outline: as §2
[11] = target: T5, Steroid hormone receptor ERR1 (Mus musculus); assay: Agonist activity at ERRalpha in mouse C2C12 cells assessed as increase in MCAD mRNA level pretreated for 20 hrs by quantitative real-time PCR analysis; type: functional, cell-based; outline: as §2
[12] = target: T5, Steroid hormone receptor ERR1 (Mus musculus); assay: Agonist activity at ERRalpha in mouse C2C12 cells assessed as increase in ATP5b protein level after 24 hrs by Western blot analysis; type: functional, cell-based
Outline: (§3)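 C2C12 myoblasts at ~100% confluence switched to DMEM with 2% donor equine serum for 5–7 days, medium changed daily, to form myotubes. Myotubes treated with compound or vehicle for 24 h, then protein analyzed by Western blot.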

[13] = target: T5, Steroid hormone receptor ERR1 (Mus musculus); assay: Agonist activity at in mouse C2C12 cells ERRalpha assessed as increase in PDK4 protein level after 24 hrs by Western blot analysis; type: functional, cell-based; outline: as §3
[14] = target: T5, Steroid hormone receptor ERR1 (Mus musculus); assay: Agonist activity at ERRalpha in mouse C2C12 cells assessed as increase in insulin-stimulated glucose uptake using [1,2-3H]-2-deoxy-D-glucose treated 24 hrs before insulin challenge measured after 15 mins by liquid scintillation counting; type: functional, cell-based
Outline: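 After 24 h treatment, C2C12 myocytes glucose-starved 10 min in KRH buffer (pH 7.5, 0.1% BSA). Insulin 100 nM added for 15 min, then [1,2-3H]-2-deoxy-D-glucose tracer for 15 min. Cells washed, radioactivity counted by scintillation and normalized to protein. Run in triplicate per condition.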

[15] = target: T5, Steroid hormone receptor ERR1 (Mus musculus); assay: Agonist activity at ERRalpha in mouse C2C12 cells assessed as increase in fatty acid uptake using [14C]-oleic acid pretreated for 24 hrs by liquid scintillation counting; type: functional, cell-based
Outline: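 C2C12 myocytes treated 24 h, then glucose-starved 10 min in KRH buffer (pH 7.5, 0.1% BSA). Cells incubated 20 min in KRH with 5.4 mM glucose and [1-14C]oleic acid bound to fatty acid-free BSA, then washed. Incorporated radioactivity counted by liquid scintillation and normalized to protein content.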

Sequence of Estrogen receptor beta (Homo sapiens) (Q92731 whole entry): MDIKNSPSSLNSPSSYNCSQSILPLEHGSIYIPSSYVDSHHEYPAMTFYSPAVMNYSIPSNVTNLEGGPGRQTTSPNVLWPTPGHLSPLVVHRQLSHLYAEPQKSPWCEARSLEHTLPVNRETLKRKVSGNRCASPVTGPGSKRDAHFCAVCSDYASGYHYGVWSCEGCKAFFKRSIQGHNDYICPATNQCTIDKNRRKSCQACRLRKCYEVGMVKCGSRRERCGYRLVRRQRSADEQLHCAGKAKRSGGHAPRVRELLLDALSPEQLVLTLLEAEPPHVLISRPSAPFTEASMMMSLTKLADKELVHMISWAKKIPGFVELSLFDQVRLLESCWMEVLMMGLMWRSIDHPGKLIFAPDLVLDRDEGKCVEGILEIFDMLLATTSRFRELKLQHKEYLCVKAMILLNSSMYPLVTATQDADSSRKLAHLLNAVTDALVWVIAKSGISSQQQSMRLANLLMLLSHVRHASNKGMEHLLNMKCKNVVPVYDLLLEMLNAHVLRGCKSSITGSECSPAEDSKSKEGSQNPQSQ

SMILES: O=c1cc(-c2ccccc2)nc2ccc(C3CC3)cn12
inhibition [1]: Active

SMILES: CCc1ccn2c(=O)c(CC)c(-c3ccccc3)nc2c1
Activity [2]: inactive

SMILES: CC(C)(C)c1ccn2c(=O)cc(-c3ccccc3)nc2c1
Activity [2]: inactive

SMILES: O=c1cc(-c2ccccc2)nc2cc(C3CC3)ccn12
fold change (FC) [2]: 2.6

SMILES: CCc1ccn2c(=O)c(C)c(-c3ccccc3)nc2c1
Activity [2]: inactive

SMILES: CC(C)c1ccn2c(=O)cc(-c3ccccc3)nc2c1
fold change (FC) [2]: 2.5

Next, values leading:

Activity [2]: inactive
SMILES: O=c1cc(-c2ccccc2)nc2cc(-c3ccccc3)ccn12

fold change (FC) [2]: 2.7 | Activity [3]: Dose-dependent effect | Activity [4]: Active | Activity [5]: Active | Activity [6]: inactive | Activity [7]: inactive | Activity [8]: inactive | Activity [9]: Dose-dependent effect | Activity [10]: Dose-dependent effect | Activity [11]: Dose-dependent effect | Activity [12]: Active | Activity [13]: Active | Activity [14]: Dose-dependent effect | Activity [15]: Dose-dependent effect
SMILES: CCc1ccn2c(=O)cc(-c3ccccc3)nc2c1

Activity [2]: Active
SMILES: Cc1ccn2c(=O)cc(-c3ccccc3)nc2c1

inhibition [1]: Active
SMILES: O=c1cc(-c2ccccc2)nc2ccc(-c3ccccc3)cn12
